One block for each compound: values may come before it. The source made the active and inactive calls. No cut-off for these calls is given here.
Assays:
[1] = Cmax in Sprague-Dawley rat plasma at 30 mg/kg, ip administered as single dose by LC-MS/MS analysis; type: ADME, organism-based; design: dose 30 mg/kg, route intraperitoneal
Procedure, shortened: (§1)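 Rats dosed ip at 10 or 30 mg/kg. Plasma Cmax, Tmax, half-life and AUC0–inf were determined. Brain concentration was measured 30 min postdose, and brain/plasma ratio was taken at 30 min. Values are the mean (±SEM) of 3 rats.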

[2] = Tmax in Sprague-Dawley rat plasma at 10 mg/kg, po administered as single dose by LC-MS/MS analysis; type: ADME, organism-based
Procedure, shortened: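 Single-dose plasma PK after ip (10 or 30 mg/kg) or oral (10 mg/kg) dosing in rats, and oral 10 mg/kg dosing in mice. […] Values are mean ±SEM of 3 rats or 2 mice.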

[3] = Drug uptake in Sprague-Dawley rat brain at 10 mg/kg, po after 30 mins post dose administered as single dose by LC-MS/MS analysis; type: ADME, organism-based; conditions: read-out: Drug uptake
Procedure, shortened: (§2)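 Rats given a single oral dose of 10 mg/kg. The first plasma sample was taken at 15 min, and sampling continued to 24 h postdose. Brain was sampled at 30 min. Values are the mean (±SEM) of 3 rats.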

[4] = system: Brain; experiment: Fraction unbound in Sprague-Dawley rat brain at 30 mg/kg, ip after 240 mins; type: ADME, organism-based; conditions: in vivo, 4 h
[5] = system: Rattus norvegicus; experiment: Toxicity in 6-OHDA induced parkinsonian motor deficit Sprague-Dawley rat model assessed as induction of dyskinesia at 30 mg/kg, ip; type: organism-based; conditions: in vivo
[6] = biological target: T1, Metabotropic glutamate receptor 4 (Homo sapiens, UniProt Q14833); experiment: Positive allosteric modulation of recombinant human mGlu4 receptor expressed in HEK293 cells co-expressing chimeric G protein assessed as increase in EC20 glutamate-induced […]; type: functional, cell-based
T1 sequence (Q14833 whole entry): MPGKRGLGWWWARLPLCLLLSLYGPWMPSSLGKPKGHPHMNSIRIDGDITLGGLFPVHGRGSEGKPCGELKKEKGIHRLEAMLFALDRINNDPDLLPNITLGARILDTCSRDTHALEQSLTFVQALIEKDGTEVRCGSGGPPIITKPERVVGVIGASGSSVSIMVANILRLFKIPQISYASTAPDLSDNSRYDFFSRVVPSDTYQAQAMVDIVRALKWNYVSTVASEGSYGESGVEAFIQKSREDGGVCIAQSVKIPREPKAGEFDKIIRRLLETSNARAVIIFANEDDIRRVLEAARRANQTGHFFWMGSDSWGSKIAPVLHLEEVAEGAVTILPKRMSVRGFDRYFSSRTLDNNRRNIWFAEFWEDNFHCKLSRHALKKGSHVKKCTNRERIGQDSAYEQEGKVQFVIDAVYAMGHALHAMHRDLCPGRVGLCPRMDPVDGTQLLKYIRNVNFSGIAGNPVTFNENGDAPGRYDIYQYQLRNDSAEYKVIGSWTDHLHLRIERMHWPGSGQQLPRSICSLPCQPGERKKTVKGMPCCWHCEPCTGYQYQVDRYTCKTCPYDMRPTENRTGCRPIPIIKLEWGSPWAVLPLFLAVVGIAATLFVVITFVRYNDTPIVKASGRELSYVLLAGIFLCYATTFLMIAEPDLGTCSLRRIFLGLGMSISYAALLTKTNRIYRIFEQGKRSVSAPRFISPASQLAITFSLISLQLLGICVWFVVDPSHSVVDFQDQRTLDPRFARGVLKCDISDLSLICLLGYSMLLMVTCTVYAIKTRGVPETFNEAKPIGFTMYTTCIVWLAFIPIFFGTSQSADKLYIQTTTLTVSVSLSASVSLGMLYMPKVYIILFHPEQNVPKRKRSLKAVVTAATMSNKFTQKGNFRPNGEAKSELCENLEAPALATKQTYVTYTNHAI

[7] = Ratio of drug uptake in Sprague-Dawley rat brain to plasma at 30 mg/kg, ip after 30 to 60 mins; type: ADME, organism-based; conditions: read-out: BPR
Procedure, shortened: (§3)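 Rats dosed 30 mg/kg ip; plasma sampled over time, brain measured at 30 and 60 min; brain/plasma ratio averaged over 30 and 60 min.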

[8] = Plasma concentration in Sprague-Dawley rat at 30 mg/kg, ip after 120 mins; type: ADME, organism-based; procedure, shortened: as §3
[9] = Ratio of drug level in Sprague-Dawley rat brain to plasma at 10 mg/kg, po after 30 mins post dose administered as single dose by LC-MS/MS analysis; type: ADME, organism-based; conditions: read-out: BPR
Procedure, shortened: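 Single dose ip (10 or 30 mg/kg, rat) or oral (10 mg/kg, rat or mouse); plasma Cmax, Tmax, half-life, AUC0−inf derived; brain concentration and brain/plasma ratio at 30 min postdose. Mean of 3 rats or 2 mice.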

[10] = Drug uptake in Sprague-Dawley rat brain at 30 mg/kg, ip after 30 mins; type: ADME, organism-based; conditions: read-out: Drug uptake
[11] = Protein binding in Sprague-Dawley rat brain at 10 uM by rapid equilibrium dialysis; type: ADME, tissue-based; conditions: read-out: PB (converted)
[12] = system: Rattus norvegicus; experiment: Toxicity in 6-OHDA induced parkinsonian motor deficit Sprague-Dawley rat model assessed as induction of overacting rearing behavior up to 30 mg/kg, ip in presence of L-dopa; type: organism-based; conditions: in vivo
[13] = Ratio of drug uptake in Sprague-Dawley rat brain at 10 mg/kg, ip to EC50 for rat mGlu4 receptor expressed in HEK293 cells
Procedure, shortened: (§4)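 Rats received a single ip or oral dose. Brain concentration was measured 30 min postdose, mean of 3 rats, and divided by the EC50 measured in cell lines overexpressing rat mGluR4.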

[14] = AUC (0 to infinity) in Sprague-Dawley rat at 1 mg/kg, iv administered as single dose by LC-MS/MS analysis; type: ADME, organism-based; design: dose 1 mg/kg, route intravenous, time infinity; conditions: in vivo
[15] = AUC (0 to infinity) in C57BL/6 mouse at 2 mg/kg, iv administered as single dose by LC-MS/MS analysis; type: ADME, organism-based; design: dose 2 mg/kg, time infinity, route intravenous; conditions: in vivo
[16] = AUC (0 to infinity) in Sprague-Dawley rat plasma at 30 mg/kg, ip administered as single dose by LC-MS/MS analysis; type: ADME, organism-based; design: dose 30 mg/kg, time infinity, route intraperitoneal; procedure, shortened: as §1
[17] = Ratio of drug uptake in Sprague-Dawley rat brain at 30 mg/kg, ip to EC50 for rat mGlu4 receptor expressed in HEK293 cells; procedure, shortened: as §4
[18] = AUC (0 to infinity) in Sprague-Dawley rat plasma at 10 mg/kg, po administered as single dose by LC-MS/MS analysis; type: ADME, organism-based; design: dose 10 mg/kg, time infinity, route oral; procedure, shortened: as §2
[19] = system: Rattus norvegicus; experiment: Protection against 6-OHDA induced parkinsonian motor deficit in Sprague-Dawley rat assessed as increase in rearing time at 30 mg/kg, ip after 28 days post surgery; type: functional, organism-based
Procedure, shortened: (§5)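 Adult male Sprague−Dawley rats with bilateral 6-OHDA striatal lesions given compound 30 mg/kg ip or vehicle at T0; spontaneous locomotor activity (active time, slow activity, rearing) counted in 5-min bins versus pre-surgery vehicle; n = 10.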

[20] = biological target: Receptor-type tyrosine-protein kinase FLT3 (Homo sapiens) (UniProt P36888); experiment: Inhibition of Flt3 (unknown origin) at 10 uM relative to control
Sequence of Receptor-type tyrosine-protein kinase FLT3 (Homo sapiens) (P36888 whole entry): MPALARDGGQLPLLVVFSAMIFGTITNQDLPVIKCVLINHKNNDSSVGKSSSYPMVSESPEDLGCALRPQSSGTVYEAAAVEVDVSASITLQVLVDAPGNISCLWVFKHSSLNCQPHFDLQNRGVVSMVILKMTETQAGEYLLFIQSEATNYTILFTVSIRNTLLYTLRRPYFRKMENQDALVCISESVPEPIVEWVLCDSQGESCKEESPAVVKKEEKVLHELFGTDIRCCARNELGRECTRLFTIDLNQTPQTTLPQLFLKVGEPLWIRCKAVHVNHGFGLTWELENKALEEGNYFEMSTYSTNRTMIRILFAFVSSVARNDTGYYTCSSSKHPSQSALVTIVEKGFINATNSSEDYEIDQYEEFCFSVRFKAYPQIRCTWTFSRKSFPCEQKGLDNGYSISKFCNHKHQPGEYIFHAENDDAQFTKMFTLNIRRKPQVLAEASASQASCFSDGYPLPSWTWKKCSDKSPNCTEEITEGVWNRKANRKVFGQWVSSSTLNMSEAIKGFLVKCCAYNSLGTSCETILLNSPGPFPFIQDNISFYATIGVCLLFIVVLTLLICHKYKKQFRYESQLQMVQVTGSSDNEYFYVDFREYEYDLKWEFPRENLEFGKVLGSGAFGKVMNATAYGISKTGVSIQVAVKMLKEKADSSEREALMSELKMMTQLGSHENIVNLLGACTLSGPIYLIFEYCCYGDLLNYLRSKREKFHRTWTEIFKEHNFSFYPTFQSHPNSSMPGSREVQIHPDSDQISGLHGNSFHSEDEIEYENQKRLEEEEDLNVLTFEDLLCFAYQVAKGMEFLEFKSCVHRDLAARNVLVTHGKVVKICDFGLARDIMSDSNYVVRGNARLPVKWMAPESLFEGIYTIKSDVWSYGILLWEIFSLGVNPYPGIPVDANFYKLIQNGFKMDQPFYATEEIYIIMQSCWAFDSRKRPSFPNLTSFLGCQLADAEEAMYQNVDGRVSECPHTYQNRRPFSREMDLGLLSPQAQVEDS

[21] = biological target: Adenosine receptor A2a (Homo sapiens) (UniProt P29274); experiment: Positive allosteric modulation of A2A receptor (unknown origin) at 10 uM
Sequence of Adenosine receptor A2a (Homo sapiens) (P29274 whole entry): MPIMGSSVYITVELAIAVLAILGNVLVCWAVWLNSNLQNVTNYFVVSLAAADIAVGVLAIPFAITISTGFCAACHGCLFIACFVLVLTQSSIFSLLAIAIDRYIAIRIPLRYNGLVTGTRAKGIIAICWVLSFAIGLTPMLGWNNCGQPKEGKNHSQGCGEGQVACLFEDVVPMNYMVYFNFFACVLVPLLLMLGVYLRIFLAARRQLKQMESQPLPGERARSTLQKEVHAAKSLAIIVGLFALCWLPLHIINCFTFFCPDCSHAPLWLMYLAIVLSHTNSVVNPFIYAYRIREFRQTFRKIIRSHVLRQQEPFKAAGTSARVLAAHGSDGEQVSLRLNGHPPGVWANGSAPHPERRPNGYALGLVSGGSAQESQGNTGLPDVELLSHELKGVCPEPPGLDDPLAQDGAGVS

[22] = biological target: Adenosine receptor A2a (Homo sapiens) (UniProt P29274); experiment: Agonist activity at A2A receptor (unknown origin) at 10 uM
[23] = biological target: T1, Metabotropic glutamate receptor 4; experiment: Positive allosteric modulation of recombinant human mGlu4 receptor expressed in HEK293 cells co-expressing chimeric Gi/Gq protein assessed as fold shift in glutamate-induced calcium flux at 3 uM preincubated for 10 mins followed by glutamate addition measured for 3 mins by Fluo4-AM dye based fluorescence assay; type: functional, cell-based
Procedure, shortened: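 HEK-293 cells transiently co-transfected by electroporation with human mGluR4 and chimeric Gi/Gq (GqTOP) were cultured 24 h, FCS-starved 3 h, then loaded 1 h 30 min with 1 μM Fluo4-AM in HBSS/20 mM HEPES buffer containing probenecid and 0.1% BSA. Compound was added for 10 min, then glutamate (10 or 20 concentrations over 4.5 logs), read 3 min (ex 485/em 525 nm). The fold change in glutamate potency with vs without compound gives the shift.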

[24] = biological target: Adenosine receptor A2a (Homo sapiens) (UniProt P29274); experiment: Antagonist activity at A2A receptor (unknown origin) at 10 uM
[25] = biological target: T1, Metabotropic glutamate receptor 4; experiment: Agonist activity at recombinant human mGlu4 receptor expressed in HEK293 cells co-expressing chimeric Gi/Gq protein assessed as increase in calcium flux at 3 uM after 10 mins by Fluo4-AM dye based fluorescence assay relative to control; type: functional, cell-based
Procedure, shortened: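 Human mGluR4 co-expressed in HEK293 cells with the chimeric Gi/Gq (GqTOP) protein, loaded with Fluo4-AM. Compound was added alone and calcium signal recorded for 10 min, compared with the buffer-evoked basal signal.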

[26] = system: Rattus norvegicus; experiment: Protection against 6-OHDA induced parkinsonian motor deficit in Sprague-Dawley rat assessed as increase in active time at 30 mg/kg, ip after 28 days post surgery; type: functional, organism-based; procedure, shortened: as §5
[27] = biological target: Metabotropic glutamate receptor 3 (Homo sapiens) (UniProt Q14832); experiment: Activity at human mGlu3 receptor expressed in HEK293 cells co-expressing Gi/Gq assessed as effect on EC20/EC80 glutamate-induced intracellular calcium level up to 10 uM preincubated for 10 mins followed by glutamate addition measured for 3 mins by Fluo4-AM dye based fluorescence assay; type: functional, cell-based
Sequence of Metabotropic glutamate receptor 3 (Homo sapiens) (Q14832 23-879 limits assumed): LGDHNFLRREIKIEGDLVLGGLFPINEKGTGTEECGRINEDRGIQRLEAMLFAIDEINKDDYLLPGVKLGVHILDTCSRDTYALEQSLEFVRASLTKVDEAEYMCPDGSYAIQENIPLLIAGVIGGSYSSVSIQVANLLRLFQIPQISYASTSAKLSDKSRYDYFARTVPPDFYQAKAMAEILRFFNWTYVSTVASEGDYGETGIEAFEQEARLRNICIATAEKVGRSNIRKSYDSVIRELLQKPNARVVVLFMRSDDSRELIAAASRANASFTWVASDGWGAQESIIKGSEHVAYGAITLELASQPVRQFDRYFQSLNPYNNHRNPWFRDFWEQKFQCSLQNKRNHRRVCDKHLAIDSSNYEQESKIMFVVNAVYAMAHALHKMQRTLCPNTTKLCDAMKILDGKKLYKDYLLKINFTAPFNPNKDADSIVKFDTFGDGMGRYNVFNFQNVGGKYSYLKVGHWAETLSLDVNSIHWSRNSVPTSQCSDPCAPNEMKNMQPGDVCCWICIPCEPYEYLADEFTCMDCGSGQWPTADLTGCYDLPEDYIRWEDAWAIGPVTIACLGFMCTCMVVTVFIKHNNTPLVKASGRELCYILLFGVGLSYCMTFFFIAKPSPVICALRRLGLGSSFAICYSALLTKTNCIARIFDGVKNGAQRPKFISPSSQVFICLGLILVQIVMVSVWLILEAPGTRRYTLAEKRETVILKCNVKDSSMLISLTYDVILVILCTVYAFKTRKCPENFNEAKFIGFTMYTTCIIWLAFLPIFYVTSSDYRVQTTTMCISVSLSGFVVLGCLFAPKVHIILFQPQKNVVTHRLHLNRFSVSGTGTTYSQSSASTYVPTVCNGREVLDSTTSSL
Procedure, shortened: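 HEK-293 cells were electroporated with the human mGluR plus a promiscuous or chimeric G protein and cultured 24 h, then serum-starved 3 h. Cells were loaded 1.5 h with 1 μM Fluo4-AM in HBSS/HEPES buffer with probenecid and 0.1% BSA. Compound was added for 10 min, then glutamate at EC20 (PAM) or EC80 (NAM), and fluorescence (ex 485/em 525) was read for 3 min.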

Cmax [1]: 9320 ng/mL
Tmax [2]: 20 min
concentration at 0.5 h [3]: 454 ng/g
Drug uptake(free) [4]: 2 ng/g
EC50 [6]: 70 nM
Kp [7]: 3.25
concentration at 2 h [8]: 535 ng/mL
Kp at 0.5 h [9]: 2.3
concentration at 0.5 h [10]: 22800 ng/g
fraction unbound at 10 µM [11]: 0.0076
AUC(0-inf) [14]: 166 ng·h/mL
AUC(0-inf) [15]: 269 ng·h/mL
AUC(0-inf) [16]: 11300 ng·h/mL
AUC(0-inf) [18]: 903 ng·h/mL
Compound: O/N=c1\cc(-c2cc3cccn3cn2)oc2ccc(OCCN3CCOCC3)cc12 [listing 1 of 2 here]
Activity [5]: Non-Toxic
Activity [12]: Non-Toxic
Ratio [13]: 3.6
Ratio [17]: 14.5

inhibition [20]: 64%
Activity [21]: inactive
Activity [22]: inactive
fold change (FC) [23]: 10
Activity [24]: inactive
Activity [25]: 19%
Activity [27]: inactive
Compound: O/N=c1\cc(-c2cc3cccn3cn2)oc2ccc(OCCN3CCOCC3)cc12 [listing 2 of 2 here]
Activity [19]: Active
Activity [26]: Active

Reference: ChEMBL document CHEMBL4017520, “Discovery, Structure-Activity Relationship, and Antiparkinsonian Effect of a Potent and Brain-Penetrant Chemical Series of Positive Allosteric Modulators of Metabotropic Glutamate Receptor 4” (J Med Chem, 2017)
